# Results taken from ChEMBL document CHEMBL1135528, “Monocyclic human tachykinin NK-2 receptor antagonists as evolution of a potent bicyclic antagonist: QSAR and site-directed mutagenesis studies” (J Med Chem, 2002).
# Changes are numbered by the printed parent chain. Calls of active or inactive are those of the source. The calls are words filed in the database; no cut-off is given here. Where a SMILES comes first, the peptide text is derived from it. Bridges are numbered along the chain shown (N, C = ends). [ ]: non-standard residue; d: D form. The star is where a group is joined. NH(β-GlcNAc) = CC(=O)N[C@@H]1[C@@H](O)[C@H](O)[C@@H](CO)O[C@H]1N*; Dap = NC[C@H](N)C(=O)O
# Experiments:
# [1] = tested on: Substance-K receptor (Homo sapiens), P21452 [F112A]; test: Binding affinity against F112A human neurokinin-2 receptor (hNK-2R) using [3H]nepadutant as a radioligand
# Summary of the method: (§1)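 Membranes from cells stably transfected with wild-type or mutant hNK-2R, incubated with [3H]nepadutant for 60 min at 20 °C in 50 mM Tris-HCl pH 7.4 containing peptidase inhibitors, 150 mM NaCl, 5 mM MnCl2 and 1 g/L BSA. Competitors ranged 0.3 pM–10 μM. Nonspecific binding was defined with 1 mM unlabeled ligand. Bound label was collected by filtration and counted. Means from ≥3 duplicate experiments.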
# [2] = tested on: Substance-K receptor (Homo sapiens), P21452 [F168A]; test: Binding affinity against F168A human neurokinin-2 receptor (hNK-2R) using [3H]-nepadutant as a radioligand; summary of the method: as §1
# [3] = tested on: Substance-K receptor (Homo sapiens), P21452 [H198A]; test: Binding affinity against H198A human neurokinin-2 receptor (hNK-2R) using [3H]nepadutant as a radioligand; summary of the method: as §1
# [4] = tested on: Substance-K receptor (Homo sapiens), P21452 [I202F]; test: Binding affinity against I202F human neurokinin-2 receptor (hNK-2R) using [3H]nepadutant as a radioligand; summary of the method: as §1
# [5] = tested on: Substance-K receptor (Homo sapiens), P21452 [Q166A]; test: Binding affinity against Q166A human neurokinin-2 receptor (hNK-2R) using [3H]nepadutant as a radioligand; summary of the method: as §1
# [6] = tested on: Substance-K receptor (Homo sapiens), P21452 [S164A]; test: Binding affinity against S164A human neurokinin-2 receptor (hNK-2R) using [3H]nepadutant as a radioligand; summary of the method: as §1
# [7] = tested on: T1, Substance-K receptor (Homo sapiens), P21452 [S170A]; test: Binding affinity against S170A human neurokinin-2 receptor (hNK-2R) using [3H]nepadutant as a radioligand; summary of the method: as §1
# T1 sequence (whole entry): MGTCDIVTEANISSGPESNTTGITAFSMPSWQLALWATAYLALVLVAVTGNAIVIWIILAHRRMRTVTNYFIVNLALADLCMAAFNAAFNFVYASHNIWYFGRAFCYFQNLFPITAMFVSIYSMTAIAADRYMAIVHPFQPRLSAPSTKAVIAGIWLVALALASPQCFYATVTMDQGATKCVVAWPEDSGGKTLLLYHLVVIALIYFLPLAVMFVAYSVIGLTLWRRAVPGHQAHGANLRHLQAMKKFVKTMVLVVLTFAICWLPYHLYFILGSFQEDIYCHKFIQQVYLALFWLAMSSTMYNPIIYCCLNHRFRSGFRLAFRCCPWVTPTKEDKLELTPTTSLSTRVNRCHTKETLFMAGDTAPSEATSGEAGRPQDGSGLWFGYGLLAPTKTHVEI
# [8] = tested on: Substance-K receptor (Homo sapiens), P21452 [T171A]; test: Binding affinity against T171A human neurokinin-2 receptor (hNK-2R) using [3H]nepadutant as a radioligand; UB is undetectable binding; summary of the method: as §1
# [9] = molecular target: T2, Substance-K receptor (Homo sapiens) (UniProt P21452); test: Binding affinity against wild-type human Wild-type tachykinin receptor 2 (hNK-2R) using [3H]-SR-48,968 as a radioligand
# T2 sequence (whole entry): T1 sequence (whole entry) with A170S
# Summary of the method: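 Radioligand [3H]SR48968 was incubated for 30 min at 20 °C with membranes from stably transfected wild-type or mutant hNK-2R cells, in Tris-HCl 50 mM pH 7.4 buffer with protease inhibitors, NaCl, MnCl2 and BSA. Test ligands ranged 0.3 pM–10 μM, with nonspecific binding in 1 mM unlabeled ligand. Filtration through PEI-soaked filters was followed by scintillation counting. pKi was derived by curve fitting, duplicate determinations.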
# [10] = molecular target: T2, Substance-K receptor (Homo sapiens); test: Binding affinity against wild-type human Wild-type tachykinin receptor 2 (hNK-2R) using [125I]-NKA as a radioligand
# [11] = tested on: Substance-K receptor (Homo sapiens), P21452 [Y107A]; test: Binding affinity against Y107A human neurokinin-2 receptor (hNK-2R) using [3H]nepadutant as a radioligand; summary of the method: as §1
# [12] = tested on: Substance-K receptor (Homo sapiens), P21452 [Y206F]; test: Binding affinity against Y206F human neurokinin-2 receptor (hNK-2R) using [3H]nepadutant as a radioligand; summary of the method: as §1
# [13] = tested on: T3, Substance-K receptor (Homo sapiens), P21452 [Y266F]; test: Binding affinity against Y266F human neurokinin-2 receptor (hNK-2R) using [3H]nepadutant as a radioligand; UB is Undetectable Binding; summary of the method: as §1
# T3 sequence (whole entry): T1 sequence (whole entry) with A170S, Y266F
# [14] = tested on: Substance-K receptor (Homo sapiens), P21452 [Y269A]; test: Binding affinity against Y269A human neurokinin-2 receptor (hNK-2R) using [3H]nepadutant as a radioligand; summary of the method: as §1
# [15] = tested on: Substance-K receptor (Homo sapiens), P21452 [Y289F]; test: Binding affinity against Y289F human neurokinin-2 receptor (hNK-2R) using [3H]nepadutant as a radioligand; summary of the method: as §1
# [16] = tested on: T1, Substance-K receptor (Homo sapiens), P21452 [S170A]
# Sequence of Substance-K receptor (Homo sapiens), P21452 [F168A] (P21452 whole entry F168A): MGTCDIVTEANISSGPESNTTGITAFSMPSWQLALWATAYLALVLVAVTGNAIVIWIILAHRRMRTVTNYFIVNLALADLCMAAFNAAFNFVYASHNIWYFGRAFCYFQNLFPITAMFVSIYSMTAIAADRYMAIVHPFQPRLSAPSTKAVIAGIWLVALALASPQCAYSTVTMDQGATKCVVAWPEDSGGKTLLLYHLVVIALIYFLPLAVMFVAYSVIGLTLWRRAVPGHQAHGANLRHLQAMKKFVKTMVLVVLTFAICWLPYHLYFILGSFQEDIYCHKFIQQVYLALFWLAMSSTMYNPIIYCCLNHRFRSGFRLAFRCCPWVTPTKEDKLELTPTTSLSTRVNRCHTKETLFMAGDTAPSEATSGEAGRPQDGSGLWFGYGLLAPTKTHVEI
# Sequence of Substance-K receptor (Homo sapiens), P21452 [Y269A] (P21452 whole entry Y269A): as the sequence (P21452 whole entry F168A) above, with A168F, Y269A counted along it
# Sequence of Substance-K receptor (Homo sapiens), P21452 [T171A] (P21452 whole entry T171A): as the sequence (P21452 whole entry F168A) above, with A168F, T171A counted along it
# Sequence of Substance-K receptor (Homo sapiens), P21452 [Y206F] (P21452 whole entry Y206F): as the sequence (P21452 whole entry F168A) above, with A168F, Y206F counted along it
# Sequence of Substance-K receptor (Homo sapiens), P21452 [H198A] (P21452 whole entry H198A): as the sequence (P21452 whole entry F168A) above, with A168F, H198A counted along it
# Sequence of Substance-K receptor (Homo sapiens), P21452 [Q166A] (P21452 whole entry Q166A): as the sequence (P21452 whole entry F168A) above, with Q166A, A168F counted along it
# Sequence of Substance-K receptor (Homo sapiens), P21452 [I202F] (P21452 whole entry I202F): as the sequence (P21452 whole entry F168A) above, with A168F, I202F counted along it
# Sequence of Substance-K receptor (Homo sapiens), P21452 [Y289F] (P21452 whole entry Y289F): as the sequence (P21452 whole entry F168A) above, with A168F, Y289F counted along it
# Sequence of Substance-K receptor (Homo sapiens), P21452 [Y107A] (P21452 whole entry Y107A): as the sequence (P21452 whole entry F168A) above, with Y107A, A168F counted along it
# Sequence of Substance-K receptor (Homo sapiens), P21452 [F112A] (P21452 whole entry F112A): as the sequence (P21452 whole entry F168A) above, with F112A, A168F counted along it
# Sequence of Substance-K receptor (Homo sapiens), P21452 [S164A] (P21452 whole entry S164A): as the sequence (P21452 whole entry F168A) above, with S164A, A168F counted along it
structure (smiles),measurement,setting,value
CC(=O)N[C@@H]1[C@@H](O)[C@H](O)[C@@H](CO)O[C@H]1NC(=O)C[C@@H]1NC(=O)[C@H](CC(C)C)NC(=O)[C@@H]2CNC(=O)C[C@H](NC1=O)C(=O)N[C@@H](Cc1c[nH]c3ccccc13)C(=O)N[C@@H](Cc1ccccc1)C(=O)N2 (cyclo(D(NH(β-GlcNAc))DWF[Dap]L); lactam 2-5),KD/Ki,[1],22.1 nM
same,KD/Ki,[2],4.1 nM
same,KD/Ki,[3],11.5 nM
same,KD/Ki,[4],0.44 nM
same,KD/Ki,[5],3.5 nM
same,KD/Ki,[6],2.6 nM
same,KD/Ki,[7],1.5 nM
same,UB,[8],inactive
same,KD/Ki,[9],9.1 nM
same,KD/Ki,[10],2.4 nM
same,KD/Ki,[11],0.75 nM
same,KD/Ki,[12],1.1 nM
same,UB,[13],inactive
same,KD/Ki,[14],19 nM
same,KD/Ki,[15],2.9 nM
same,KD/Ki,[16],1.9 nM
